Test results published in PubChem BioAssay.
Calls of active or inactive are those of the source.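 The calls were made as follows, unless noted: active = viability at or under a set limit in both replicates, limit being median viability minus 3 SD (cut at about 48% in these data, passing the limit was not always enough); inconclusive = at or under the limit in just one replicate; inactive = at or above the limit in both replicates.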

Experiments:
[1] = SK-BR-3 cell growth inhibitors, pilot screen, 24 h, human (AID 572;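 active = viability at or below 10% of carrier control in both of two separate runs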;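 also: compound exposure lasted between 18 and 24 h rather than exactly 24 h; 100% = carrier-treated control wells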); settings: SK-BR-3 viability, CellTiter-Glo luminescence, at 10 µM, stronger effect = lower value
[2] = HUVEC growth inhibition – cell-based, human, primary screen (AID 575;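 active = viability at or below 30% in both replicate assays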;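 also: 100% = median of untreated cell wells with 0.1% DMSO on each plate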); settings: HUVEC proliferation, CellTiter-Glo luminescence, 72 h; at 10 µM; stronger effect = lower value
Summary of the method: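 Test system: primary human umbilical vein endothelial cells. Quantity: 1250 cells/well. Compound: single 10 µM dose, 0.1% DMSO, from 5x medium stock. Timing: 72 h treatment at 37 °C. Detection: ATP-based CellTiter-Glo luminescent read. Benchmarks: vehicle and MePR control wells. Format: 384-well plates coated with collagen.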

[3] = growth inhibitors of H69AR lung tumor, primary screen, human, duplicate replicates (AID 580); settings: H69AR lung tumor cells viability, ATP luminescence, 72 h; at 10 µM; stronger effect = lower value;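 also: 100% = mean luminescence of untreated wells and 0% = no signal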
[4] = reversal of MRP1-mediated doxorubicin resistance, pilot screen, H69AR cells, doxorubicin co-treatment (AID 601;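 active = viability loss from added drug above about 55%, and viability with drug at most 40%, in both replicates, limit read from the data, passing the limit was not always enough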); settings: CellTiter-Glo, 72 h, at 10 µM; for differential viability (reversal): stronger effect = higher value
[5] = 384-well plate pilot, post-Golgi transport modulator project, inhibition of yeast transport mutant growth (AID 636; in the data active = inhibition above about 31%); settings: absorbance 615 nm, about 18 h, stronger effect = higher value
[6] = growth suppression of yeast trafficking mutant, preliminary HTS, modulators of trafficking downstream of Golgi apparatus project, 1536-format plate, OD 615 nm (AID 637; in the data active = inhibition above about 30%); settings: yeast transport mutant growth, absorbance 615 nm, 18 h; stronger effect = higher value
[7] = H69AR cells + 2 uM doxorubicin, measured here: viability with 2 uM doxorubicin, stronger effect = lower value
[8] = H69AR cells, compound alone cytotoxicity

Compound | viability [1] | viability [2] | viability [3] | differential viability (reversal) ([4]; H69AR cells + 2 uM doxorubicin) | viability [4, 7] | viability [4, 8] | inhibition [5] | inhibition [6]
CCn1cc(C(=O)O)c(=O)c2cc(F)c(N3CCNCC3)cc21 | 105% (inactive) | 91.1% (inactive) | 92.1% (inactive) | 3.17% (inactive) | 88.9% | 92.1% | -3.77% (inactive) | 7.83% (inactive)
Cc1cc(/C=N\O)c(C)n1-c1ccncc1 | 120% (inactive) | 83.8% (inactive) | 91.4% (inactive) | -5.03% (inactive) | 96.4% | 91.4% | -7.26% (inactive) | -0.32% (inactive)
Cc1ccc2c(c1)N(CC(=O)Nc1ccc3c(c1)OCCO3)C(=O)CO2 | 104% (inactive) | 103% (inactive) | 105% (inactive) | 10.7% (inactive) | 94.3% | 105% | -5% (inactive) | -4.73% (inactive)
Cc1cc(C(=O)Nc2c(F)cc(F)cc2Br)no1 | 99% (inactive) | 91.9% (inactive) | 98.2% (inactive) | -0.16% (inactive) | 98.4% | 98.2% | -6.16% (inactive) | 4.03% (inactive)
CCn1cc(C(=O)NC2CCc3ccccc32)c(=O)c2ccc(C)nc21 (stereo not drawn) | 77% (inactive) | 84.3% (inactive) | 81.6% (inactive) | -10.2% (inactive) | 91.7% | 81.6% | -0.13% (inactive) | 5.41% (inactive)
Cc1cc(C)cc(-n2nnc(C(=O)NCc3ccc4c(c3)OCO4)c2N)c1 | 106% (inactive) | 88.5% (inactive) | 97.7% (inactive) | -6.51% (inactive) | 104% | 97.7% | -5.19% (inactive) | 0% (inactive)
CCOc1ccc2c(c1)c1nnc(SCC(=O)N3CCC(C)CC3)nc1n2C | 84% (inactive) | 70.9% (inactive) | 95.8% (inactive) | 8.51% (inactive) | 87.3% | 95.8% | -3.78% (inactive) | -1.45% (inactive)
CC(C(=O)O)c1ccc(-c2ccccc2)c(F)c1 (stereo not drawn) | 94% (inactive) | 81.7% (inactive) | 90.2% (inactive) | -1.62% (inactive) | 91.8% | 90.2% | -1.82% (inactive) | -1.5% (inactive)
Cc1nc(NC(=O)c2csc3ccccc23)sc1C | 100% (inactive) | 83% (inactive) | 78.2% (inactive) | -3.3% (inactive) | 81.5% | 78.2% | 3.84% (inactive) | -2.74% (inactive)
CCCc1cc(=O)[nH]c(SCc2ccccc2)n1 | 101% (inactive) | 106% (inactive) | 90.4% (inactive) | 8.54% (inactive) | 81.9% | 90.4% | 1.04% (inactive) | -2.46% (inactive)
CCOC(=O)C1CCCN(C(=O)c2sc3nc(-c4ccccc4)cn3c2C)C1 (stereo not drawn) | 112% (inactive) | 89.3% (inactive) | 84.9% (inactive) | 1.98% (inactive) | 82.9% | 84.9% | -1.3% (inactive) | 15.9% (inactive)
Cc1ccccc1Cc1c(C)nc2c(C(=O)N3CCN(Cc4ccc5c(c4)OCO5)CC3)cnn2c1C | 103% (inactive) | 59.6% (inactive) | 79% (inactive) | 6.94% (inactive) | 72.1% | 79% | -1.04% (inactive) | 1.48% (inactive)
COc1c2occc2c(OC)c2c(=O)cc(C)oc12 | 87% (inactive) | 67.9% (inactive) | 91.2% (inactive) | -1.66% (inactive) | 92.8% | 91.2% | 0.13% (inactive) | -5.17% (inactive)
COc1ccc(S(=O)(=O)N2CCN(S(=O)(=O)c3ccc4c(c3)OCCO4)CC2)cc1C | 101% (inactive) | 109% (inactive) | 88.2% (inactive) | 17.5% (inactive) | 70.7% | 88.2% | -5.33% (inactive) | 1.09% (inactive)
CCOc1cc2[nH]c(=O)n(CCCCC(=O)NCc3ccco3)c(=O)c2cc1OCC | 88% (inactive) | 90.7% (inactive) | 82.5% (inactive) | -12.7% (inactive) | 95.3% | 82.5% | -2.34% (inactive) | 1.97% (inactive)
Cc1ccc2c(c1)C(N1CCCC1=O)CC(c1ccco1)N2 (stereo not drawn) | 108% (inactive) | 74.7% (inactive) | 68.7% (inactive) | 2.15% (inactive) | 66.6% | 68.7% | -5.6% (inactive) | -6.51% (inactive)
O=C(NCC1CCCO1)c1cc(-c2ccncc2)nc2ccc(S(=O)(=O)N3CCOCC3)cc12 (stereo not drawn) | 106% (inactive) | 111% (inactive) | 95.8% (inactive) | 8.86% (inactive) | 87% | 95.8% | -7.87% (inactive) | 4.18% (inactive)
COC(=O)CCC(=O)CN | 111% (inactive) | 92.9% (inactive) | 88.6% (inactive) | -4.23% (inactive) | 92.8% | 88.6% | -1.3% (inactive) | 5.67% (inactive)

Compound | viability [1] | viability [2] | viability [3] | differential viability (reversal) ([4]; H69AR cells + 2 uM doxorubicin) | viability [4, 7] | viability [4, 8] | inhibition [5] | inhibition [6]
CCOC(=O)N1CCN(C(=O)c2cn(CC)c3cc(N4CCN(C)CC4)c(F)cc3c2=O)CC1 | 100% (inactive) | 101% (inactive) | 104% (inactive) | 1.33% (inactive) | 103% | 104% | -7.26% (inactive) | 7.74% (inactive)
COc1ccc(-c2nc3cc(NC(=O)Cc4ccc(OC)c(OC)c4)ccc3o2)cc1 | 90.5% (inactive) | 54.8% (inactive) | 94.4% (inactive) | 3.68% (inactive) | 90.7% | 94.4% | 0.67% (inactive) | 2.58% (inactive)
CC(=O)N1CCc2cc(S(=O)(=O)NCCC(=O)Nc3cc(C)cc(C)c3)ccc21 | 95% (inactive) | 104% (inactive) | 95.6% (inactive) | 0.35% (inactive) | 95.3% | 95.6% | -4.93% (inactive) | -4% (inactive)
Cc1nc2ccc(S(=O)(=O)NCC(=O)N(C)Cc3ccco3)cc2s1 | 109% (inactive) | 95.6% (inactive) | 91.6% (inactive) | 9.31% (inactive) | 82.3% | 91.6% | -0.91% (inactive) | 3.93% (inactive)
O=S(=O)(c1ccc2c(c1)OCCO2)N1CCN(Cc2ccc3c(c2)OCO3)CC1 | 112% (inactive) | 105% (inactive) | 88.4% (inactive) | -6.71% (inactive) | 95.1% | 88.4% | -3.24% (inactive) | 1.09% (inactive)
C[C@]12CCC(=O)C=C1CC[C@@H]1[C@@H]2[C@@H](O)C[C@@]2(C)[C@H]1CC[C@]2(O)C(=O)CO | 103% (inactive) | 96.2% (inactive) | 105% (inactive) | 5.76% (inactive) | 98.9% | 105% | -1.43% (inactive) | -3.83% (inactive)
O=C(CCCOc1ccccc1)N1CCN(c2ccccn2)CC1 | 99% (inactive) | 97.7% (inactive) | 104% (inactive) | 5.88% (inactive) | 97.8% | 104% | -0.39% (inactive) | -5.74% (inactive)
Cc1ccc(S(=O)(=O)C(C#N)c2nc3ccccc3nc2OC(C)C)cc1 (stereo not drawn) | 101% (inactive) | 91% (inactive) | 105% (inactive) | 7.79% (inactive) | 97.3% | 105% | -4.13% (inactive) | 4.55% (inactive)
CCOC(=O)c1ccc(CNC(=O)C(Cc2c[nH]c3ccccc23)NC(C)=O)o1 (stereo not drawn) | 90% (inactive) | 90.3% (inactive) | 101% (inactive) | 8.63% (inactive) | 92.3% | 101% | -6.99% (inactive) | 0.36% (inactive)
CN1CCN(c2nc3c(c(=O)n(C)c(=O)n3C)n2Cc2cccc3ccccc23)CC1 | 129% (inactive) | 77.5% (inactive) | 84% (inactive) | 26.6% (inactive) | 57.4% | 84% | 0% (inactive) | 0.16% (inactive)
COc1ccc(-c2noc(CCN3C(=O)c4ccccc4C3=O)n2)cc1OC | 140% (inactive) | 105% (inactive) | 93.9% (inactive) | 17.8% (inactive) | 76.1% | 93.9% | -4.03% (inactive) | -1.15% (inactive)
CNC(=O)CSc1nc2c(c(=O)n(C)c(=O)n2C)n1Cc1ccc(C)cc1 | 100% (inactive) | 92.4% (inactive) | 96.2% (inactive) | 16.2% (inactive) | 79.9% | 96.2% | -2% (inactive) | -7.45% (inactive)
Cc1ccc(NC(=O)CSC2=C(C#N)C(c3ccc4c(c3)OCO4)CC(=O)N2)cc1C (stereo not drawn) | 64% (inactive) | 92.9% (inactive) | 88.6% (inactive) | -4.82% (inactive) | 93.4% | 88.6% | 7.7% (inactive) | -2.55% (inactive)
CC(=O)[C@H]1CC[C@H]2[C@@H]3CCC4=CC(=O)CC[C@]4(C)[C@H]3[C@H](O)C[C@]12C | 87% (inactive) | 83.6% (inactive) | 100% (inactive) | 3.85% (inactive) | 96.6% | 100% | 2.08% (inactive) | -6.83% (inactive)
CCOc1ccccc1OCCCCN1CCCC1 | 87% (inactive) | 109% (inactive) | 91.5% (inactive) | 2.1% (inactive) | 89.4% | 91.5% | -2.21% (inactive) | -1.97% (inactive)
Cn1c(NC(=O)c2cccc(Cn3cc(Cl)cn3)c2)nc2ccccc21 | 83% (inactive) | 72.4% (inactive) | 68.9% (inactive) | 0.885% (inactive) | 68% | 68.9% | -4.93% (inactive) | -2.79% (inactive)
O=C(COC(=O)CCOc1ccccc1)Nc1ccc(Cl)cn1 | 75% (inactive) | 102% (inactive) | 91% (inactive) | -17% (inactive) | 108% | 91% | -2.74% (inactive) | -4.36% (inactive)
CCOC(=O)C1(c2ccccc2)NC(c2ccc(N(C)C)cc2)C2C(=O)N(C)C(=O)C21 (stereo not drawn) | 82% (inactive) | 104% (inactive) | 94.4% (inactive) | 29.2% (inactive) | 65.2% | 94.4% | -8.11% (inactive) | -6.73% (inactive)
